# Data published in PMC4203403 (Journal of Medicinal Chemistry, 2014).
# Read-outs that look alike come from different tables or passages of the source.
# Assays:
# CB1 receptor [1] = molecular target: T1, CB1 receptor (Homo sapiens, UniProt P21554); experiment: ERK1/2 phosphorylation immunoblotting in HEK293 cells expressing CB1; type: cell-based; conditions: for pertussis toxin (PTX) sensitivity of induced ERK1/2 phosphorylation: PTX pretreatment; for pertussis toxin (PTX) sensitivity of induced ERK1/2 phosphorylation / effect of β-arrestin 1 knockdown on induced ERK1/2 phosphorylation: result in words; for effect of β-arrestin 1 knockdown on induced ERK1/2 phosphorylation: siRNA targeting β-arrestin 1; for modulator concentration at which ERK1/2 phosphorylation reached a plateau: in the presence of 0.2 μM CP55,940, 5 min
# CB1 receptor [2] = molecular target: T1, CB1 receptor; conditions: [3H]CP55,940 as orthosteric ligand; given for comparison; cited from earlier work
# CB1 receptor [3] = molecular target: T1, CB1 receptor; experiment: Radioligand binding assay with [3H]CP55,940; conditions: for α: binding cooperativity factor: [3H]CP55,940 as orthosteric ligand, ND = no detectable modulation of [3H]CP55,940 binding using up to 32 μM
# Summary of the method: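 CB1 was transiently expressed in HEK293 cells by calcium phosphate transfection, and membranes were harvested 24 h later. […] Nonspecific binding was measured with 1 μM CP55,940. Read-out was GF/C filtration and scintillation counting. Run in duplicate, ≥3 experiments; KB and α fitted by nonlinear regression.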
# CB1 receptor [4] = molecular target: T1, CB1 receptor; experiment: CP55,940-induced [35S]GTPγS binding assay, HEK293 cell membranes expressing CB1; type: biochemical; conditions: result in words
# T1 sequence (P21554 whole entry): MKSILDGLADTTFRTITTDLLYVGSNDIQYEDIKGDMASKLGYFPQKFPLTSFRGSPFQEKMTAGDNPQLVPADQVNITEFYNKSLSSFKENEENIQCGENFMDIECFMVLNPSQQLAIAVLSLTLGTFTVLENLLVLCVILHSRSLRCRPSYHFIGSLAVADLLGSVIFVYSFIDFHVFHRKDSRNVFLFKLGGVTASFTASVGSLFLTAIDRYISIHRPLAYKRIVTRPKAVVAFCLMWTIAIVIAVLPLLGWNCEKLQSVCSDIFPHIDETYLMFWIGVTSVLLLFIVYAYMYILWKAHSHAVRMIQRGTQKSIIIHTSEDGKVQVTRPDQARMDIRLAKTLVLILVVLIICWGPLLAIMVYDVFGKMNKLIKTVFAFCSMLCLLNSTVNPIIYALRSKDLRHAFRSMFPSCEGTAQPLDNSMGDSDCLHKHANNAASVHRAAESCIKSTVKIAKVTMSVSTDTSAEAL
smiles,measurement,setting,value
"CCCCCCC(C)(C)c1ccc([C@@H]2C[C@H](O)CC[C@H]2CCCO)c(O)c1 [CP55,940, 2-[(1R,2R,5R)-5-hydroxy-2-(3-hydroxypropyl)cyclohexyl]-5-(2-methyloctan-2-yl)phenol, reference compound]",pertussis toxin (PTX) sensitivity of induced ERK1/2 phosphorylation,CB1 receptor [1],substantially attenuated by pertussis toxin (PTX)
same,effect of β-arrestin 1 knockdown on induced ERK1/2 phosphorylation,CB1 receptor [1],not by β-arrestin knockdown
"CCc1c(C(=O)NCCc2ccc(N3CCCCC3)cc2)[nH]c2ccc(Cl)cc12 [Compound 1, 5-Chloro-3-ethyl-N-(4-(piperidin-1-yl)phenethyl)-1H-indole-2-carboxamide]",α: binding cooperativity factor,CB1 receptor [2],6.9
"CCCCCc1c(C(=O)NCCc2ccc(N3CCCCC3)cc2)[nH]c2ccc(Cl)cc12 [Compound 2, 5-chloro-3-pentyl-N-(4-(piperidin-1-yl)phenethyl)-1H-indole-2-carboxamide, reference compound]",modulator concentration at which ERK1/2 phosphorylation reached a plateau,CB1 receptor [1],10 µM
same,effect of β-arrestin 1 knockdown on induced ERK1/2 phosphorylation,CB1 receptor [1],substantial inhibition of ERK1/2 phosphorylation
same,α: binding cooperativity factor,CB1 receptor [2],17.6
"CCc1c(C(=O)NCCc2ccc(N(C)C)cc2)[nH]c2ccc(Cl)cc12 [Compound 4, 5-chloro-N-(4-(dimethylamino)phenethyl)-3-ethyl-1H-indole-2-carboxamide]",α: binding cooperativity factor,CB1 receptor [2],19.7
"CCCCCc1c(C(=O)NCCc2ccc(N(C)C)cc2)[nH]c2ccc(Cl)cc12 [Compound 5, 5-chloro-N-(4-(dimethylamino)phenethyl)-3-pentyl-1H-indole-2-carboxamide]",α: binding cooperativity factor,CB1 receptor [2],16.5
"CCCc1c(C(=O)NCCc2ccc(N3CCCCC3)cc2)[nH]c2ccc(Cl)cc12 [Compound 12a, 5-Chloro-N-(4-(piperidin-1-yl)phenethyl)-3-propyl-1H-indole-2-carboxamide]",α: binding cooperativity factor,CB1 receptor [3],26.7
"CCCc1c(C(=O)NCCc2ccc(N(C)C)cc2)[nH]c2ccc(Cl)cc12 [Compound 12d, 5-Chloro-N-(4-(dimethylamino)phenethyl)-3-propyl-1H-indole-2-carboxamide]",α: binding cooperativity factor,CB1 receptor [3],24.5
same,"effect on CP55,940-induced G-protein coupling activity (GTPγS binding)",CB1 receptor [4],concentration-dependent inhibition of agonist-induced GTPγS binding
same,modulator concentration at which ERK1/2 phosphorylation reached a plateau,CB1 receptor [1],5 µM
same,effect of β-arrestin 1 knockdown on induced ERK1/2 phosphorylation,CB1 receptor [1],substantial inhibition of ERK1/2 phosphorylation
"CCCCc1c(C(=O)NCCc2ccc(N(C)C)cc2)[nH]c2ccc(Cl)cc12 [Compound 12e, 3-Butyl-5-chloro-N-(4-(dimethylamino)phenethyl)-1H-indole-2-carboxamide]",α: binding cooperativity factor,CB1 receptor [3],12.8
"CCCCCCc1c(C(=O)NCCc2ccc(N(C)C)cc2)[nH]c2ccc(Cl)cc12 [Compound 12f, 5-Chloro-N-(4-(dimethylamino)phenethyl)-3-hexyl-1H-indole-2-carboxamide]",α: binding cooperativity factor,CB1 receptor [3],5.1
same,"effect on CP55,940-induced G-protein coupling activity (GTPγS binding)",CB1 receptor [4],concentration-dependent inhibition of agonist-induced GTPγS binding
same,pertussis toxin (PTX) sensitivity of induced ERK1/2 phosphorylation,CB1 receptor [1],PTX insensitive
same,modulator concentration at which ERK1/2 phosphorylation reached a plateau,CB1 receptor [1],5 µM
same,effect of β-arrestin 1 knockdown on induced ERK1/2 phosphorylation,CB1 receptor [1],substantial inhibition of ERK1/2 phosphorylation
"CCc1c(C(=O)NCCc2ccc(N(C)C)cc2)[nH]c2cc(Cl)ccc12 [Compound 21a, N-(4-(Dimethylamino)phenethyl)-3-ethyl-6-chloro-1H-indole-2-carboxamide]",α: binding cooperativity factor,CB1 receptor [3],16.0
"CCc1c(C(=O)NCCc2ccc(N(C)C)cc2)[nH]c2cc(F)ccc12 [Compound 21b, N-(4-(Dimethylamino)phenethyl)-3-ethyl-6-fluoro-1H-indole-2-carboxamide]",α: binding cooperativity factor,CB1 receptor [3],22.9
"CCc1c(C(=O)NCCc2ccc(N(C)C)cc2)[nH]c2cc(OC)ccc12 [Compound 21c, N-(4-(Dimethylamino)phenethyl)-3-ethyl-6-methoxy-1H-indole-2-carboxamide]",α: binding cooperativity factor,CB1 receptor [3],6.2
"CCc1c(C(=O)NCCc2ccc(N(C)C)cc2)[nH]c2ccc(OC)cc12 [Compound 21d, N-(4-(Dimethylamino)phenethyl)-3-ethyl-5-methoxy-1H-indole-2-carboxamide]",α: binding cooperativity factor,CB1 receptor [3],11.9
"CCc1c(C(=O)NCCCc2ccc(N(C)C)cc2)[nH]c2ccc(Cl)cc12 [Compound 26, 5-Chloro-N-(3-(4-(dimethylamino)phenyl)propyl)-3-ethyl-1H-indole-2-carboxamide]","allosteric modulation of orthosteric agonist CP55,940 binding",CB1 receptor [3]; result in words,loss of allosteric modulation
